Many of the other results were omitted from the sample, so hits are more common in it than they were.
CHOP UPR activ = activators of apoptotic CHOP UPR arm, primary screen, cell-based, CHO-CHOP luciferase reporter, luminescence, uHTS | UPR activation; percent of tunicamycin response over DMSO baseline | activation, % at 10 µM | hit rate 0.34% among 330,000;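 active = at 10 µM dose, activation of 40% or more, normalized to positive control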;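 also: 100% = tunicamycin at 10 µg/mL and 0% = DMSO alone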
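assay system = CHO CHOP reporter cells | amount = 500 CHO-CHOP cells per well | buffer or medium = F12 with 10% FBS | incubation = 16-18 h cell attachment, then 6 h compound exposure, 37 °C | detection = luminescence read with Steady-Glo | read-out = percent activation relative to tunicamycin control | controls = tunicamycin high control, DMSO low control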
XBP1 UPR activ = activators of adaptive XBP1 UPR arm, primary screen, cell-based, CHO-XBP1 luciferase reporter, luminescence, uHTS; IRE1-XBP1 UPR activation; percent of tunicamycin response, DMSO as zero; activation, % at 20 µM; hit rate 0.33% among 330,000;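 active = versus positive control, 20 µM dose yields 30% or more activation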;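 also: 100% = tunicamycin at 10 µg/mL and 0% = DMSO only wells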
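assay system = CHO-XBP1 luciferase reporter cells | amount = 1000 cells/well | buffer or medium = F12 plus 10% FBS | compound dosing = single point, 20 µM final compound, 1% DMSO | incubation = 16-18 h cell attachment at 37 °C, then 6 h compound exposure | detection = Steady-Glo luminescence read | controls = tunicamycin 10 µg/mL and vehicle-only wells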
A1 inh = caspase 3/7 activation in MEF A1-2A-BIM cells, primary screen, A1 inhibitor project, cell-based, luminescence, HTS; Caspase-Glo 3/7 luminescence, 3 h; percent of clofoctol response, vehicle zero; caspase activation, % (concentration not given with the values); hit rate 0.066% among 330,000;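 active = over half of replicate activation scores above 10%, or exactly half above 10 with the replicate mean above 10; inconclusive = replicate mean below 10 yet half the replicates above 10; inactive = over half of replicates below 10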
CHOP inhibitor = inhibitors of CHOP promoter induction, primary screen, cell-based, unfolded protein response, luciferase reporter; CHO-K1 CHOP-promoter luciferase, tunicamycin-induced, 15-18 h; AID 2732, 2010; hit rate 3.8% among 220,000; inhibition, % at 10 µM;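 active = compounds that reduced the stress-induced luciferase reporter signal by more than about 70% of percent inhibition, limit read from the data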;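 also: 0% = tunicamycin plus vehicle and 100% = wells without tunicamycin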
CHOP confirm = retest of CHOP induction inhibitors, confirmation, cell-based; shares compounds with CHOP inhibitor; CHO-CHOP promoter luciferase reporter, tunicamycin-induced, luminescence; hit rate 45% among 2,100; inhibition, % at 10 µM;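 active = mean of three repeat readings of reporter signal inhibition above a set limit, cut at about 70% in these data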;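 also: 0% = tunicamycin plus vehicle and 100% = wells lacking tunicamycin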
Numbers without * were called inactive; u = inconclusive; x = not tested or not shown.

SMILES	CHOP UPR activ	XBP1 UPR activ	A1 inh	CHOP inhibitor	CHOP confirm
CCOC(=O)c1c(C)oc2c1c(C=NCCO)c(O)c1ccccc12	x	x	x	49.8	x
CCc1ccc(/C=C2\SC(=S)N(CCCC(=O)Nc3ccccn3)C2=O)cc1	-10.3	-9.2	-1.7	102.2*	125.5*
O=C(CS(=O)c1ccccc1[N+](=O)[O-])Oc1ccc(Br)cc1 (configuration not stated)	-1.1	-1.0	1.4	26.2	x
CCN1/C(=C/C(C)=C/c2sc3ccccc3[n+]2CC)Sc2ccccc21	-8.7	-11.4	-1.5	110.4*	141.2*
COc1ccccc1-c1cc(C(F)(F)F)nc(S(=O)(=O)CCCC(=O)N2CCOCC2)n1	-4.8	-9.9	6.1*	x	67.3
O=C1CC(Sc2nnnn2-c2ccccc2)C(=O)N1c1cccc(Cl)c1 (configuration not stated)	2.3	-7.1	-0.9	110.2*	111.4*
Cc1sc2ncnc(N3CCCCC3C)c2c1C (configuration not stated)	2.2	0.4	0.3	98.7*	70.3*
CC1(C)CCCN(Cc2c(O)ccc3c(=O)c(-c4nc5ccccc5s4)c(N)oc23)C1	4.8	-0.6	-0.6	104.0*	2.1
O=C(N/N=C/C=C/c1ccccc1)NC1CCCCC1	0.8	-0.1	0.5	101.4*	20.1
C=CCn1c(SCC(=O)NC(=O)NCc2ccco2)nc2sc(C)c(C)c2c1=O	2.1	2.3	1.5	104.4*	30.1
Cc1[nH]c2ccccc2c1NC(=O)CN1CCN(c2cccc(C(F)(F)F)c2)CC1	-1.5	3.9	0.0	60.7	x
O=C(/C=C/c1cccc(F)c1)N(c1ccccn1)C1CCCCC1	-2.7	-1.4	0.6	0.0	x
COc1cc(NC(=O)c2ccc(Br)cc2)c(OC)cc1NC(=O)c1ccccc1	2.7	-1.1	0.8	x	x
O=c1c(Cl)c(Cl)cnn1Cc1ccccc1Cl	x	x	8.3*	111.3*	26.0
O=C(N/N=C/c1ccncc1)c1cc2c(ccc3ccccc32)o1	-0.5	-2.6	-0.2	108.6*	-56.1
COc1ccc(NC(=O)COc2ccc(C)cc2)c([N+](=O)[O-])c1	0.7	1.6	-0.8	44.5	x
CN([C@@H](C(=O)OC(C)(C)C)c1ccccc1)S(=O)(=O)c1cccc(S(=O)(=O)N(C)[C@@H](C(=O)OC(C)(C)C)c2ccccc2)c1	0.6	-3.1	0.1	x	x
Cc1cc(C)c2c(=O)n(CC(=O)Nc3ccc(Cl)cc3)sc2n1	2.5	-1.3	0.6	104.1*	18.1
CSCC(=O)NS(=O)(=O)c1ccc(C)cc1	-0.1	0.3	2.5	-6.3	x
NC(=O)CC(NC(=O)Cc1ccc(Br)cc1)c1ccc(N2CCN(c3ccccn3)CC2)c([N+](=O)[O-])c1 (configuration not stated)	-2.8	-2.3	-0.2	x	x
CC(=O)Nc1ccc(S(=O)(=O)N2CCN(Cc3cccc([N+](=O)[O-])c3)CC2)cc1	0.8	-2.6	1.0	13.4	x
O=C(Nc1ccccc1C(F)(F)F)c1cc(-c2cccc(O)c2)on1	2.2	-1.3	0.1	96.8*	-9.3
CCC(=O)OC1(C)C(=O)C2=COC(c3ccc(OC)cc3)=CC2=C(Br)C1=O (configuration not stated)	0.9	3.5	1.4	29.5	x
Cc1ccc(Cl)cc1N1CCN(C(=O)COc2ccc3c(c2)CCC3)CC1	-0.2	-0.6	0.6	31.8	x
CCNc1nc(NCC)nc(-n2nc(C)cc2C)n1	10.6	6.4	0.8	-132.8	x
SMILES	CHOP UPR activ	XBP1 UPR activ	A1 inh	CHOP inhibitor	CHOP confirm
Cc1ccc(C(=O)OCC(=O)N2CCOCC2)c(C)c1	1.2	-0.5	0.3	x	x
CCCOc1ccc(CNC(=S)N/N=C/c2ccc([N+](=O)[O-])cc2)cc1	0.7	3.4	1.2	-6.8	x
CCCC(=O)N1CCN(c2ccc(NC(=O)c3cc4ccccc4o3)cc2Cl)CC1	-6.1	-8.5	-0.6	x	109.2*
CCc1ccc(C(=O)/C=C/Nc2ccc(S(=O)(=O)Nc3cnc4ccccc4n3)cc2)cc1	3.9	3.6	0.4	101.4*	9.4
O=S(=O)(NC1CCCC1)c1cccc(-c2nnc(-c3ccccc3)o2)c1	1.1	-2.5	-0.4	35.8	x
Cc1cccc(/C=C2/S/C(=N/N=C3\CC4CCC3(C)C4(C)C)NC2=O)c1 (configuration not stated)	-1.7	1.3	0.1	104.7*	105.9*
O=C1C=CC(=O)N1CCCCCCN1C(=O)C=CC1=O	x	x	-4.0	107.2*	115.6*
C=CCNC(=O)/C(C#N)=C\c1cc(Cl)c(O)c(OCC)c1	x	x	0.1	-1.2	x
Cc1nn(-c2ccccc2)c(OC(=O)c2cccs2)c1S(=O)(=O)c1ccccc1	0.6	-5.3	-0.3	105.8*	14.9
COC(=O)c1cn[nH]c1NC(=S)Nc1ccc(Cl)c(Cl)c1	3.1	-2.4	0.4	96.8*	23.9
CC1CCCCN1C(=O)CSc1nnc2c(n1)[nH]c1ccc(F)cc12 (configuration not stated)	5.0	-0.4	-2.6	x	x
COc1cccc(/C=N\NC(=O)c2ccc(Cn3cc(Br)c([N+](=O)[O-])n3)o2)c1O	0.9	-1.7	-0.3	97.0*	-1.0
COc1ccccc1C(=O)Nc1ccc(N2CCCCC2)cc1	7.7	-2.4	-1.4	1.8	x
Cn1c(=O)[nH]c(=O)c2[nH]c(N(Cc3ccccc3)Cc3ccccc3)nc21	3.9	-1.7	0.4	110.8*	113.9*
CNC(=O)c1c(NC(=O)c2cc(-c3cc(C)c(C)cc3O)n[nH]2)sc2c1CCCC2	16.8	50.2*	-0.9	102.7*	-5.7
CCc1c(C(=O)OCc2ccccc2)[nH]c(C)c1C	8.0	2.3	-0.7	-22.4	x
O=C(c1ccc(Cl)cc1)C1CCN(C(=O)c2ccc(F)cc2)CC1	0.2	-1.7	-1.0	x	x
COc1ccc2sc3c(=O)[nH]c4ccccc4c3c2c1	-1.2	1.0	-1.1	97.2*	45.7
CNc1nc(-c2ccccc2)[n+](-c2ccc(C)cc2)s1	x	x	u	96.9*	10.4
Cc1ccc(N=CC2=C(O)CC(c3ccco3)CC2=O)cc1 (configuration not stated)	1.6	3.3	0.4	41.7	x
COc1cccc(NC(=O)C(=S)NC2CCCCC2)c1	0.8	2.0	-8.9	50.2	x
N#Cc1cnc2sc3ccccc3n2c1=N	2.2	4.4	-0.7	32.5	x
CCOC(=O)c1c(C)[nH]c(C(=O)COC(=O)c2[nH]c(C)c(C(C)=O)c2C)c1C	-2.2	-2.1	-0.5	97.2*	82.7*
O=C(CCSCCC(=O)NCC1CCCO1)NCC1CCCO1 (configuration not stated)	1.3	3.6	0.9	8.8	x
CCn1c(SCC(=O)c2ccc(NS(=O)(=O)c3ccccc3)cc2)nnc1-c1cccs1	-1.1	2.6	1.2	-14.3	x

Bioassay records deposited in PubChem BioAssay by several laboratories.
